Assay outcomes as filed in PubChem.
The list is not random: actives were taken first. Their share in the collection is about 2.4%.
PfG6PD inh = PfG6PD enzyme inhibitors, primary screen, biochemical, fluorescence intensity, uHTS; glucose-6-phosphate dehydrogenase-6-phosphogluconolactonase (Plasmodium falciparum 3D7); PfGluPho enzyme, NADPH resazurin-diaphorase fluorescence; inhibition, % at 20 µM; 350,000 compounds, 0.78% hits; AID 504690, 2011;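 active = inhibition reaching at least a set limit at 20 µM in the primary screen, cut at about 59% in these data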;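 also: 0% = DMSO wells with substrate and 100% = DMSO wells lacking glucose-6-phosphate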
HKDC1 inh = HKDC1 hexokinase inhibitors, primary screen, biochemical, fluorescence, uHTS | Q2TB90 | 340,000 compounds, 0.16% hits | inhibition, % at 20 µM | recombinant HKDC1, G6PDH/diaphorase resazurin coupled fluorescence;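 active = inhibition above about 35% when tested at 20 µM, limit read from the data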;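 also: plate controls were DMSO wells with enzyme for no effect and DMSO wells lacking enzyme for full effect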
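Incubation: 90 min at room temperature in dark / Material: recombinant HKDC1 (HK5) hexokinase enzyme, produced in-house / Quantity: enzyme 5 µg/mL final / Compound: one dose of 20 µM, 1% DMSO / Reagent: glucose and ATP substrates / Buffer or medium: Tris pH 8.0 buffer with MgCl2, Tween-20, BSA, BME / Technique: resorufin fluorescence at 613 nm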
SUMO HTRF inh = inhibitors of in vitro SUMOylation cascade, primary screen, biochemical, HTRF, uHTS; SUMO-conjugating enzyme UBC9 (Homo sapiens), P63279; 290,000 compounds, 0.36% hits; HTRF SUMOylation assay, SAE1/SAE2 + UBC9; inhibition, % at 35 µM; in the data active = inhibition above about 50%, passing the limit was not always enough
A3A deaminase = APOBEC3A ssDNA deaminase inhibitors, primary screen, selectivity assay for APOBEC3G inhibitor project, biochemical, FAM/TAMRA oligo cleavage fluorescence; inhibition, % at 20 µM; recombinant A3A, FAM/TAMRA ssDNA deamination fluorescence; 330,000 compounds, 0.41% hits; DNA dC->dU-editing enzyme APOBEC-3A (Homo sapiens), P31941;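 active = at least 40% inhibition at 20 µM here, with at most 30% in a related deaminase screen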;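 also: plate controls were A3A with DMSO for no effect and wells lacking A3A enzyme for full effect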
Target sequence (P31941 whole entry, looked up): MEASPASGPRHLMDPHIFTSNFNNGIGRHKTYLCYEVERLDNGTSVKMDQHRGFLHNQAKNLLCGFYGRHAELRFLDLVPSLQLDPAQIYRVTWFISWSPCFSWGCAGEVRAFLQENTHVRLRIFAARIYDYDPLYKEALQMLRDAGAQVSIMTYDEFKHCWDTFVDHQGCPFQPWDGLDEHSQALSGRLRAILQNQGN
A3G deaminase = APOBEC3G DNA deaminase inhibitors, primary screen, biochemical, fluorescence, single-stranded DNA substrate, uHTS. DNA dC->dU-editing enzyme APOBEC-3G (Homo sapiens), Q9HC16. inhibition, % at 20 µM. recombinant A3G, ssDNA deamination FAM/TAMRA fluorescence. 330,000 compounds, 0.28% hits;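 active = inhibition of at least 40% at 20 µM, with no more than 30% in the related APOBEC3A deaminase screen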;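 also: plate controls were DMSO wells with A3G for no effect and wells lacking A3G enzyme for full effect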
Target sequence (Q9HC16 whole entry, looked up): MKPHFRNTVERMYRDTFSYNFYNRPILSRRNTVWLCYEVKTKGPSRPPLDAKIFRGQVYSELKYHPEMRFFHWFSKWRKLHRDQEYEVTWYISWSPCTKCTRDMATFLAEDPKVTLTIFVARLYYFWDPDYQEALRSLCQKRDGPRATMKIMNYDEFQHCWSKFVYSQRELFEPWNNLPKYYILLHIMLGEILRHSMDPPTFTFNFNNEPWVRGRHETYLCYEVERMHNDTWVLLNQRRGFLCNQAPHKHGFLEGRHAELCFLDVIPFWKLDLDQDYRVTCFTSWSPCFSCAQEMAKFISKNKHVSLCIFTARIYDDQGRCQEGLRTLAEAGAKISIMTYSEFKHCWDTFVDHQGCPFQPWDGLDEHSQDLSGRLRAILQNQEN
PfM18AAP inh = PfM18AAP inhibitors, malaria aminopeptidase, primary screen, biochemical, QFRET, recombinant enzyme | H-Glu-NHMec fluorogenic cleavage | M18 aspartyl aminopeptidase (Plasmodium falciparum 3D7) | inhibition, % at 7.35 µM | AID 1822, 2009 | 290,000 compounds, 1.2% hits;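 active = inhibition above the campaign mean inhibition over all tested compounds plus 3 SD, cut at about 28% in these data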;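 also: 0% = plate median of test compound wells and 100% = 2 mM ZnCl2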
Starred values were filed as active, the others as inactive; . = no result given.

SMILES	PfG6PD inh	HKDC1 inh	SUMO HTRF inh	A3A deaminase	A3G deaminase	PfM18AAP inh
Cc1cccc(C)c1OCC(=O)N/N=C/C=C/c1ccco1	19.3	-8.9	55.4*	-2.3	-0.2	8.5
CCOc1ccccc1C1C(C#N)=C(N)Oc2cc(N)ccc21 (stereo not given)	12.8	0.7	-8.0	-6.7	-6.4	28.4*
CC(=O)C1C(=O)c2c(cccc2[N+](=O)[O-])C1=Nc1ccc(S(N)(=O)=O)cc1 (stereo not given)	4.2	-2.3	18.4	5.3	14.2	30.8*
O=C(Nc1cccc2nsnc12)c1ccc(-c2ccc(Br)cc2)o1	47.8	20.6	73.0*	-2.3	-5.2	0.9
COc1ccc(S(=O)(=O)Oc2c(OC)cc(C(=S)N3CCOCC3)cc2OC)cc1	40.5	-6.5	4.7	-10.0	1.0	28.2*
CC(=O)NNc1nc(-c2ccc(NC(C)=O)cc2)cs1	5.7	-10.1	-3.6	-1.4	-6.1	31.2*
COc1ccc(C2C=C(c3ccc(Br)s3)Nc3ncnn32)cc1OC (stereo not given)	.	.	-5.1	-23.1	-50.8	36.1*
COc1ccccc1OCC(=O)Nc1ccc(NC(=O)COc2ccccc2OC)cc1	-5.1	-4.1	-4.9	-6.2	-9.2	-2.3
CCN1CCN(c2nnc(-c3ccccc3)c3ccccc23)CC1	3.9	-2.4	15.4	1.4	-2.6	-8.0
CCCC1OC23CCCCC2C(C#N)(C(=N)O3)C1(C#N)C#N (stereo not given)	12.2	-2.6	8.4	-1.8	-1.8	5.7
O=C1C(=O)N(CCOCCO)C(c2ccccn2)/C1=C(\O)c1ccccc1 (stereo not given)	-5.3	-3.1	-19.0	-2.7	-4.6	8.7
COC(=O)c1nc2n(n1)C(c1ccc(OC)c(OC)c1OC)C1=C(CCCC1=O)N2 (stereo not given)	-6.2	-7.0	2.9	1.0	2.9	1.1
CCCCc1nc(SCC(=O)Nc2nnc(CCCC)s2)n[nH]1	-24.3	4.3	0.2	3.6	-7.6	2.0
O=C1CN(CC(=O)NC(=O)NCc2ccccc2)CCN1	-13.6	-3.5	7.5	-1.7	-7.9	-2.4
COC(=O)CNc1ccc2c(c1)OCO2	46.3	-6.3	-1.0	3.9	7.3	30.7*
O=C(NC1(O)C(=O)c2ccccc2C1=O)c1c(Cl)cccc1Cl	2.6	-10.5	95.0*	-5.1	-7.2	4.2
Cc1ccc(S(=O)(=O)N2CCC(C(=O)Nc3ccncc3)CC2)cc1	3.5	0.4	.	-2.7	0.0	.
NC(=O)c1ccc2c(=O)c(O)c(-c3cc(Cl)c(N)c(Cl)c3)[nH]c2c1	-3.7	-13.6	19.3	-2.3	-1.7	51.4*
COc1ccc(CCNc2ccc(C)cc2)cc1	6.7	-9.8	6.5	-6.2	-6.1	-6.7
CCn1c(-c2ccccc2O)n[nH]c1=S	14.0	-5.2	34.4	-2.8	34.0	19.4
O=c1c2ccccc2cnn1Cc1n[nH]c(=S)n1-c1ccc(Cl)cc1Cl	.	.	-6.9	-4.0	-2.4	17.4
COc1ccc(CNc2cc(NCCCO)c([N+](=O)[O-])c3nonc23)cc1	14.3	17.9	96.2*	-2.2	-9.3	-2.0
CCOC(=O)N1CCN(C(=O)c2cc3c(=O)n4ccccc4nc3s2)CC1	21.9	-8.7	20.3	-2.5	-5.2	0.4
O=C(CN1C(=O)/C(=C2/SC(=S)N(CCS(=O)(=O)O)C2=O)c2ccccc21)Nc1cccc(C(F)(F)F)c1	15.5	36.2*	.	0.1	2.7	.
CNC(=O)CSc1nnnn1-c1cc(C)ccc1C	9.8	-0.5	-0.6	2.6	2.9	-2.8
SMILES	PfG6PD inh	HKDC1 inh	SUMO HTRF inh	A3A deaminase	A3G deaminase	PfM18AAP inh
C=C1C(=O)C=C2CN(C(=O)c3ccccc3)[C@@](Cc3ccc(F)cc3)(C(=O)OC)[C@@H]12	71.6*	17.6	-0.9	-5.3	4.2	-8.1
CCOc1ccccc1C=C1CCc2ccccc2C1=O	29.0	.	.	.	.	.
O=S(=O)(c1ccc(NC(=S)NCCc2ccccc2)cc1)N1CCOCC1	10.3	-3.8	-12.8	0.1	-7.6	-6.6
Cc1ccc2occ(/C=N/O)c(=O)c2c1	-12.3	-2.7	19.3	1.4	2.6	2.0
COCC(=O)Nc1sc2c(c1C(=O)OC)CCC(C)C2 (stereo not given)	11.9	4.5	-10.6	-1.0	-5.9	2.3
NCC[C@H](O)C(=O)N[C@@H]1C[C@H](N)[C@@H](O[C@H]2O[C@H](CN)[C@@H](O)[C@H](O)[C@H]2O)[C@H](O)[C@H]1O[C@H]1O[C@H](CO)[C@@H](O)[C@H](N)[C@H]1O	-13.6	-6.7	70.9*	.	.	-1.7
Cn1cc(C(=O)Nc2ccc(Cl)cc2)c(C(F)(F)F)n1	7.2	-9.6	8.6	-2.5	-5.1	-2.3
CCOC(=O)c1ccc(NC(=O)CSc2nccn2C)cc1	6.0	-0.9	7.7	-2.6	-2.7	2.1
O=C(Nc1ccc(Cl)cc1)c1ccc2snnc2c1	28.2	-1.5	9.0	0.7	-5.9	-4.9
CC(=O)Nc1nc(=O)c2ccccc2s1	6.1	-10.2	-11.8	-4.3	-7.6	30.4*
Cc1oc(-c2cc(F)ccc2F)nc1CN1CCN(C)C(=O)[C@@H]1C	-21.3	3.1	7.2	-1.7	-6.9	10.9
COc1cc(/C=C/c2ccc3c([N+](=O)[O-])cccc3n2)ccc1OCC(=O)O	2.9	-1.4	16.3	4.3	-0.2	2.5
COc1cc2c(cc1/C=C/C(=O)O)OC(C)C2 (stereo not given)	-3.7	-6.3	55.2*	1.4	-1.8	-0.4
S=c1[nH]nc(Cc2cccc3ccccc23)n1-c1ccccc1	18.9	0.0	3.5	-1.6	4.1	2.6
CCCOc1ccc(CCc2n[nH]c(=S)n2-c2ccccc2)cc1	25.8	-4.4	-10.2	-2.4	-3.7	3.7
N/C(=N\c1nc2ccccc2o1)NC(=O)c1ccccc1F	1.4	-4.2	24.5	-4.0	-7.5	-0.8
CC(=O)OCCNc1cc(SCc2ccco2)c2nonc2c1[N+](=O)[O-]	28.6	5.7	92.8	.	.	-6.4
CCN1C(=O)N(c2cccc3ccccc23)C(C)=CC1(C)C	-14.3	1.1	-6.1	-4.1	-6.4	-0.6
